Measured values pooled from the literature.
Compare with care: the assays were run in different laboratories.
Cell line: MDA-MB-231
Observed: cell growth or viability

COc1cc2c(cc1O)CCN(Cc1cc(Br)c(OC)c(OC)c1)C2
GI50 (WST-1; 96 h): 200 nM

CC(=O)c1c(C)c2cnc(Nc3ccc(N4CCNCC4)cn3)nc2n(C2CCCC2)c1=O
GI50 (resazurin): 250 nM

COc1cc2c(cc1OS(N)(=O)=O)CCN(Cc1cc(Cl)c(OC)c(OC)c1)C2
GI50 (WST-1; 96 h): 40 nM

COc1ccc(OC)c(CN2CCc3cc(OS(N)(=O)=O)c(OC)cc3C2)c1
GI50 (WST-1; 96 h): 1850 nM

CCOc1c(OC)cc(CN2CCc3cc(OS(N)(=O)=O)c(OC)cc3C2)cc1OC
GI50 (WST-1; 96 h): 70 nM

COc1cccc2c1C(=O)c1c(O)c3c(c(O)c1C2=O)C[C@@](O)(C(=O)CO)C[C@@H]3O[C@H]1C[C@H](N)[C@H](O)[C@H](C)O1
GI50 (MTT; 72 h): 53.3 nM

COc1cc2c(cc1OS(N)(=O)=O)CCN(Cc1ccc(OC)c(OC)c1OC)C2
GI50 (WST-1; 96 h): 11900 nM

Cc1cc2c(cc1N1C(=O)c3cccc4c(CCCO)ccc(c34)C1=O)n(C)c(=O)n2C (racemic)
GI50 (resazurin): > 10000 nM

COc1ccc(OC)c(CN2CCc3cc(O)c(OC)cc3C2)c1
GI50 (WST-1; 96 h): 37000 nM

COc1cc2c(cc1O)CC[C@@H]1[C@@H]2CC[C@]2(C)[C@@H](O)CC[C@@H]12
GI50 (48 h): 1700 nM
